Measured values from ChEMBL document CHEMBL3603808, “Discovery and structure of a new inhibitor scaffold of the autophagy initiating kinase ULK1” (Bioorg Med Chem, 2015).
Values belong to the compound of their own block, whether it stands above or below them. Calls of active or inactive are those of the source. The rule behind the calls is not given here.

Experiments:
[1] = molecular target: T1, Serine/threonine-protein kinase ULK1 (Homo sapiens, UniProt O75385); assay: Inhibition of SUMO-tagged ULK1 (unknown origin) kinase domain expressed in KRX cells using [32P]-gamma-ATP and myelin basic protein substrate incubated for 7 mins; assay type: cell-based
T1 sequence (O75385 whole entry): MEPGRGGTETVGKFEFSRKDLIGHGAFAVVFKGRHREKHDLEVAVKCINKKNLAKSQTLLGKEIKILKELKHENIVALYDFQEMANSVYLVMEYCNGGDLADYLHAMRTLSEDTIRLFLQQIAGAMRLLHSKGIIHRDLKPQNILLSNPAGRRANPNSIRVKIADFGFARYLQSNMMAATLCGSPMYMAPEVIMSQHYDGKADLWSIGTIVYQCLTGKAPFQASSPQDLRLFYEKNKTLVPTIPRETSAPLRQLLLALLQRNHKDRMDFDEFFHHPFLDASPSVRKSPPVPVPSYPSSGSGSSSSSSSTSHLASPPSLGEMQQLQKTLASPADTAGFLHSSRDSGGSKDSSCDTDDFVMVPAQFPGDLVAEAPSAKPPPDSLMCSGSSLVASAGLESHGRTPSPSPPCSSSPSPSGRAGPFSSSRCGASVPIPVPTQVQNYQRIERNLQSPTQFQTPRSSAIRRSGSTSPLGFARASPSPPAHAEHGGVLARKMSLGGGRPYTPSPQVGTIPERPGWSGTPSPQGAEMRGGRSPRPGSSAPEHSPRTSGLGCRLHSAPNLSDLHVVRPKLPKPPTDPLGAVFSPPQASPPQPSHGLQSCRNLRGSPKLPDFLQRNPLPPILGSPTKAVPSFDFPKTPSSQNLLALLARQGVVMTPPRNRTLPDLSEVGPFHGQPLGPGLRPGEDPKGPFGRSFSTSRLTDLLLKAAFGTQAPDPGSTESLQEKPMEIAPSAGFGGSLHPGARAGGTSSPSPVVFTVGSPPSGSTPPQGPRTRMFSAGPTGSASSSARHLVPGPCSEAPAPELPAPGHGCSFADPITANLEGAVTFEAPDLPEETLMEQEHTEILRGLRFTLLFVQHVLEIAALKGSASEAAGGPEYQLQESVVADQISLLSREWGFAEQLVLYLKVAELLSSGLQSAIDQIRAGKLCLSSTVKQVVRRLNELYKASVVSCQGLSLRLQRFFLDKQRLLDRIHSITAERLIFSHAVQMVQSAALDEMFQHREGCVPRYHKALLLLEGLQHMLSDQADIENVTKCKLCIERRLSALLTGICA
Outline: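 Enzyme at 5 nM with 50 µM cold ATP, 0.05 µCi/µl 32P-γ-ATP and 20 µM myelin basic protein as substrate. Reactions were spotted onto nitrocellulose, washed three times in 1% phosphoric acid, dried and imaged by phosphorimager. IC50 from curve fitting; duplicate.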

[2] = test system: HeLa; assay: Inhibition of autophagy in human HeLa cells assessed as induction of LC3-I protein accumulation at 4 uM incubated for 24 hrs by immunoblotting method; assay type: functional, cell-based
Outline: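 HeLa cells were grown in DMEM with 10% FBS to about 50% confluency, then given 4 µM compound or DMSO for 24 h. Cold-PBS wash, lysis in TBS pH 7.6 with 1% Triton-X, 0.2% SDS and protease/phosphatase inhibitors. Lysates were protein-normalized and immunoblotted for LC3-I/LC3-II, with actin as loading control.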

[3] = molecular target: Vascular endothelial growth factor receptor (Homo sapiens) (UniProt P17948+P35916+P35968); assay: Inhibition of VEGFR (unknown origin) at 2 uM by radioactive filter-binding assay; assay type: protein assay
Outline: (§1)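 Panel profiling of one compound against 50 kinases, carried out in duplicate at the International Centre for Protein Kinase Profiling. Radioactive filter-binding format.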

[4] = molecular target: Mitogen-activated protein kinase kinase kinase 7 (Homo sapiens) (UniProt O43318); assay: Inhibition of TAK1 (unknown origin) at 2 uM by radioactive filter-binding assay; outline: as §1
[5] = molecular target: MAP/microtubule affinity-regulating kinase 3 (Homo sapiens) (UniProt P27448); assay: Inhibition of MARK3 (unknown origin) at 2 uM by radioactive filter-binding assay; outline: as §1
[6] = molecular target: Serine/threonine-protein kinase D1 (Homo sapiens) (UniProt Q15139); assay: Inhibition of PKD1 (unknown origin) at 2 uM by radioactive filter-binding assay; outline: as §1
[7] = molecular target: Mitogen-activated protein kinase kinase kinase 11 (Homo sapiens) (UniProt Q16584); assay: Inhibition of MLK3 (unknown origin) at 2 uM by radioactive filter-binding assay; outline: as §1
[8] = molecular target: T2, AMP-activated protein kinase, AMPK (Homo sapiens) (UniProt P54646+O43741+P54619+Q9UGJ0+Q9Y478+Q13131+Q9UGI9); assay: Inhibition of AMPK (unknown origin) at 2 uM by radioactive filter-binding assay; assay type: protein-complex assay; outline: as §1
[9] = molecular target: Calcium/calmodulin-dependent protein kinase type 1 (Homo sapiens) (UniProt Q14012); assay: Inhibition of CAMK1 (unknown origin) at 250 nM by radioactive filter-binding assay; outline: as §1
[10] = molecular target: Receptor-interacting serine/threonine-protein kinase 2 (Homo sapiens) (UniProt O43353); assay: Inhibition of RIPK2 (unknown origin) at 250 nM by radioactive filter-binding assay; outline: as §1
[11] = molecular target: SRSF protein kinase 1 (Homo sapiens) (UniProt Q96SB4); assay: Inhibition of SRPK1 (unknown origin) at 250 nM by radioactive filter-binding assay; outline: as §1
[12] = molecular target: Tyrosine-protein kinase BTK (Homo sapiens) (UniProt Q06187); assay: Inhibition of BTK (unknown origin) at 250 nM by radioactive filter-binding assay; outline: as §1
[13] = molecular target: Serine/threonine-protein kinase PAK 4 (Homo sapiens) (UniProt O96013); assay: Inhibition of PAK4 (unknown origin) at 250 nM by radioactive filter-binding assay; outline: as §1
[14] = molecular target: Serine/threonine-protein kinase TBK1 (Homo sapiens) (UniProt Q9UHD2); assay: Inhibition of TBK1 (unknown origin) at 250 nM by radioactive filter-binding assay; outline: as §1
[15] = molecular target: Interleukin-1 receptor-associated kinase 4 (Homo sapiens) (UniProt Q9NWZ3); assay: Inhibition of IRAK4 (unknown origin) at 250 nM by radioactive filter-binding assay; outline: as §1
[16] = species on record: Homo sapiens; assay: Inhibition of Aurora (unknown origin) at 250 nM by radioactive filter-binding assay; outline: as §1
[17] = molecular target: Insulin-like growth factor 1 receptor (Homo sapiens) (UniProt P08069); assay: Inhibition of IGF1R (unknown origin) at 250 nM by radioactive filter-binding assay; outline: as §1
[18] = molecular target: Tyrosine-protein kinase JAK2 (Homo sapiens) (UniProt O60674); assay: Inhibition of JAK2 (unknown origin) at 250 nM by radioactive filter-binding assay; outline: as §1
[19] = molecular target: Calcium/calmodulin-dependent protein kinase kinase 2 (Homo sapiens) (UniProt Q96RR4); assay: Inhibition of CAMKKB (unknown origin) at 250 nM by radioactive filter-binding assay; outline: as §1
[20] = molecular target: Serine/threonine-protein kinase 3 (Homo sapiens) (UniProt Q13188); assay: Inhibition of MST2 (unknown origin) at 250 nM by radioactive filter-binding assay; outline: as §1
[21] = molecular target: Tyrosine-protein kinase Lck (Homo sapiens) (UniProt P06239); assay: Inhibition of LCK (unknown origin) at 250 nM by radioactive filter-binding assay; outline: as §1
[22] = molecular target: T2, AMP-activated protein kinase, AMPK (Homo sapiens); assay: Inhibition of AMPK (unknown origin) at 250 nM by radioactive filter-binding assay; assay type: protein-complex assay; outline: as §1

Sequence of Mitogen-activated protein kinase kinase kinase 11 (Homo sapiens) (Q16584 whole entry, looked up): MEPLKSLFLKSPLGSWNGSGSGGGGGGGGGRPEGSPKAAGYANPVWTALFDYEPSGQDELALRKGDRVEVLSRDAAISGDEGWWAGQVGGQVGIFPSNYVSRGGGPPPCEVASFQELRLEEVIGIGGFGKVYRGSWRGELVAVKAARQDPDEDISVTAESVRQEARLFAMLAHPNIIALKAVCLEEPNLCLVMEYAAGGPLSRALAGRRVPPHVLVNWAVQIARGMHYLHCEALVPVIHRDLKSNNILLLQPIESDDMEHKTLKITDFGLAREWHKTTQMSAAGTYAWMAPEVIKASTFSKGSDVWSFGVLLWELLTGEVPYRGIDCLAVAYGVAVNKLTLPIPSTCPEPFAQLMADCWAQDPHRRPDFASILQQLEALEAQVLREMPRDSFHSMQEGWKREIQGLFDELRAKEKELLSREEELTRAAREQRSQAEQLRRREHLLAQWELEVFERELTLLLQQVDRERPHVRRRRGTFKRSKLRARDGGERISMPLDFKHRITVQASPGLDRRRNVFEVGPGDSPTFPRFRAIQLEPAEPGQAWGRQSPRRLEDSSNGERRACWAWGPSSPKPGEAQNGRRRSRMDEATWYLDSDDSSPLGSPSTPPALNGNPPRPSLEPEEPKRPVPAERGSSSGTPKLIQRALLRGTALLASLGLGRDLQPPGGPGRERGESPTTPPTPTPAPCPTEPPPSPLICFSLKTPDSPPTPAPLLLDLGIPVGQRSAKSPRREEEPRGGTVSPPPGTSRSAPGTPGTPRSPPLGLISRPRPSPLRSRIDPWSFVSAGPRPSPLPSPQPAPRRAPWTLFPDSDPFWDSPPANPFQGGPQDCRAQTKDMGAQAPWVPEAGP
Sequence of MAP/microtubule affinity-regulating kinase 3 (Homo sapiens) (P27448 whole entry, looked up): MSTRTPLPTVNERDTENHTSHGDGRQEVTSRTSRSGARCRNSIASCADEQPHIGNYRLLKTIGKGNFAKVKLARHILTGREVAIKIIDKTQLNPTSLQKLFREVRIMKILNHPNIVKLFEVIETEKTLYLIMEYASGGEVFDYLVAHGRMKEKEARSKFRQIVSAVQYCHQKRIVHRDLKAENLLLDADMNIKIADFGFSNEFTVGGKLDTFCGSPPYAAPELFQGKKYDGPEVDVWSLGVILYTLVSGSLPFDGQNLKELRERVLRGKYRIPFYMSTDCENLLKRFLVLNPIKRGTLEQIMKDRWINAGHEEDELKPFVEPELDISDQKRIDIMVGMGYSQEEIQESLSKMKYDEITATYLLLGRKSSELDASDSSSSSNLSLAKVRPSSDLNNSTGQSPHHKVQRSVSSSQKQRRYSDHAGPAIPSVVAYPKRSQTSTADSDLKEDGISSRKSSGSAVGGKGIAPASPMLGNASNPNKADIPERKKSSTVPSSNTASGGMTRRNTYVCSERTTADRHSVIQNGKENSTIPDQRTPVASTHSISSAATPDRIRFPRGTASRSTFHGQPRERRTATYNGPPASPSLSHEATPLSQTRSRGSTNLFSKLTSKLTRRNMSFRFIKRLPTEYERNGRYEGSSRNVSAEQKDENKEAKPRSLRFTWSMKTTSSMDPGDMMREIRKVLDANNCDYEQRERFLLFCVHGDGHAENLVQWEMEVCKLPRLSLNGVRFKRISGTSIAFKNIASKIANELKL
Sequence of Mitogen-activated protein kinase kinase kinase 7 (Homo sapiens) (O43318 whole entry): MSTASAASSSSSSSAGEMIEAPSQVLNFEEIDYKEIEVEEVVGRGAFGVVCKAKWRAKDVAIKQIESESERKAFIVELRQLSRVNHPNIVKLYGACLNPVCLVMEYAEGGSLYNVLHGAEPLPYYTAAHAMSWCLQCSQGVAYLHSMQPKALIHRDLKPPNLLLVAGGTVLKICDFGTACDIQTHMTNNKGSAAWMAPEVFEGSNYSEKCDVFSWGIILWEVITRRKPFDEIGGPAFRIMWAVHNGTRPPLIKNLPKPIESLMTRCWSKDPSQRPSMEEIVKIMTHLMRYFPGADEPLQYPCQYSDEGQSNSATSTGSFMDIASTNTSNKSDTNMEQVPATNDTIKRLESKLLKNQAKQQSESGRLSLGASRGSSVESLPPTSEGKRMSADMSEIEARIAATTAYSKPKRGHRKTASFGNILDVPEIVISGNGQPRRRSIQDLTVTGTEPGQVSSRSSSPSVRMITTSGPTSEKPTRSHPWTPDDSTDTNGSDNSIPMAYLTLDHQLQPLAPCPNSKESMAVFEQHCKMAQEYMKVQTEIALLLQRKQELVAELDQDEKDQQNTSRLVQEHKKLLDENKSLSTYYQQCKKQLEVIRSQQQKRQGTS
Sequence of Calcium/calmodulin-dependent protein kinase kinase 2 (Homo sapiens) (Q96RR4 2-588 limits assumed): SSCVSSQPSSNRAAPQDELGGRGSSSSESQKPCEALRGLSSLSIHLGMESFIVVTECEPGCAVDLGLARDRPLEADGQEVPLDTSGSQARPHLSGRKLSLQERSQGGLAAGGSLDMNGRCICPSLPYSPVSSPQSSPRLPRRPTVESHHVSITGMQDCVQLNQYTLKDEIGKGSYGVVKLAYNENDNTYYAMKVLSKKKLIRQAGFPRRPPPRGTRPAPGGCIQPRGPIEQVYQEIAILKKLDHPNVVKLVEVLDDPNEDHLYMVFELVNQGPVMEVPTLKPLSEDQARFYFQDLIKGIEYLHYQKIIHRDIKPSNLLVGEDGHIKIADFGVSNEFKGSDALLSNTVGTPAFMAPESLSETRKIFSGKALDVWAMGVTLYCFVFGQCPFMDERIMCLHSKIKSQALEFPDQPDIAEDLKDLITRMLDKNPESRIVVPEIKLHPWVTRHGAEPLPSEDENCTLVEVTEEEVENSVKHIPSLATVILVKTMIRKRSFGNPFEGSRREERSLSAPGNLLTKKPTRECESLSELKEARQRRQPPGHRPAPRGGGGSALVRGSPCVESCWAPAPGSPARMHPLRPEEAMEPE
Sequence of Serine/threonine-protein kinase D1 (Homo sapiens) (Q15139 whole entry): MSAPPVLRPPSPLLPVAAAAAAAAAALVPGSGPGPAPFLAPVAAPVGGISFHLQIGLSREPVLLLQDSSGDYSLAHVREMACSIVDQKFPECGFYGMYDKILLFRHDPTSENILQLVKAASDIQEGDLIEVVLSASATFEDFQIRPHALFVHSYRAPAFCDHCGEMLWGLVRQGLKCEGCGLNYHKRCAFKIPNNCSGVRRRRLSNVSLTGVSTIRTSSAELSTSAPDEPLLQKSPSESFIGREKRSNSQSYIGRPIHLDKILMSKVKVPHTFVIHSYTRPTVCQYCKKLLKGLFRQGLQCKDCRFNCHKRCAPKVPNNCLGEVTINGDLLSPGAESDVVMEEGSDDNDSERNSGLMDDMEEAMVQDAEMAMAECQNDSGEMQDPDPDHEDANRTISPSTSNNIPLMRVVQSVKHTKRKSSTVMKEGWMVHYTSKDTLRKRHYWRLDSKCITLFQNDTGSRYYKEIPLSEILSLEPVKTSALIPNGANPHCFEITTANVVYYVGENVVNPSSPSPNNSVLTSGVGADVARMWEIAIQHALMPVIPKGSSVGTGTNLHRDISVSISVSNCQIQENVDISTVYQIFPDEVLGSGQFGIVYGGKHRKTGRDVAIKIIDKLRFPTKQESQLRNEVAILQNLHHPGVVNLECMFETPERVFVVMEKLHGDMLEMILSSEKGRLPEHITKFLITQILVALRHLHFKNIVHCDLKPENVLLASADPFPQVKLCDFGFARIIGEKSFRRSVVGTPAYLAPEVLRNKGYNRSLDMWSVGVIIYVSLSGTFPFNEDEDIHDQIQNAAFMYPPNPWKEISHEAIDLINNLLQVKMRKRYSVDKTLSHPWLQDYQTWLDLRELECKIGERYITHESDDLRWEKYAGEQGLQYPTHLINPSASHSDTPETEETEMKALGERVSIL
Sequence of Serine/threonine-protein kinase TBK1 (Homo sapiens) (Q9UHD2 whole entry): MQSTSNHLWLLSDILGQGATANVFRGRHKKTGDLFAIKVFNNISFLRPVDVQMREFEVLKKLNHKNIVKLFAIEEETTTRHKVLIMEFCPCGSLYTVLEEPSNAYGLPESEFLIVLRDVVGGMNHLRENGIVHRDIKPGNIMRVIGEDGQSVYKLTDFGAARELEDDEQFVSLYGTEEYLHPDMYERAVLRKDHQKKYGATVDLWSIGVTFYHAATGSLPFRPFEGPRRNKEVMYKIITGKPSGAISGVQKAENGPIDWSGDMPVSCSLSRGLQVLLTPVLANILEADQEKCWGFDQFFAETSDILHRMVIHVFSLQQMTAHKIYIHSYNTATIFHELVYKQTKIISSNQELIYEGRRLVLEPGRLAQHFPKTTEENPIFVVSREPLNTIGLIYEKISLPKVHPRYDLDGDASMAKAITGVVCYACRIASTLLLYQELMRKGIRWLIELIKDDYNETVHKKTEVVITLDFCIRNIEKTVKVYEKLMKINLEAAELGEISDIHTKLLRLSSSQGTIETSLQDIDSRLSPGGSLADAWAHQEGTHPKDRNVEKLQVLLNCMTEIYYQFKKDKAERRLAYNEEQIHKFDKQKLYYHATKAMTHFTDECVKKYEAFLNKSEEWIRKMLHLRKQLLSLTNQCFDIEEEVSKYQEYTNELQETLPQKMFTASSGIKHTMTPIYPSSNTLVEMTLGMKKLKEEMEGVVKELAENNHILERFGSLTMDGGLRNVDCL
Sequence of Receptor-interacting serine/threonine-protein kinase 2 (Homo sapiens) (O43353 whole entry): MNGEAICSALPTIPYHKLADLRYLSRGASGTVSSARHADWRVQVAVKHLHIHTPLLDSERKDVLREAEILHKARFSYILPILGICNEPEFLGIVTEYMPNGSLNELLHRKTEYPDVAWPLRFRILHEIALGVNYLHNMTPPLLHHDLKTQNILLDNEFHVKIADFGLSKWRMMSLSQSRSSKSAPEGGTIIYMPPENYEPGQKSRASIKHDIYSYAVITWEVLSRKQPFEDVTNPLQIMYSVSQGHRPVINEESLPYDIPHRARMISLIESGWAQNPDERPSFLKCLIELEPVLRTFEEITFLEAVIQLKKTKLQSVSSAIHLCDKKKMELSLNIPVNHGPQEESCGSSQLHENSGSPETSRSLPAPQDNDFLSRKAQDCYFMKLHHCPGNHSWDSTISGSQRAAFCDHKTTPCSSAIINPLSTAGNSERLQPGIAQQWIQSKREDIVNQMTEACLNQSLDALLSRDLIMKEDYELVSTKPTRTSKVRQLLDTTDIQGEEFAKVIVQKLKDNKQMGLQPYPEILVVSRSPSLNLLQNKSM

IC50 [1]: 120 nM | inhibition [3]: > 80% | inhibition [4]: > 80% | inhibition [5]: > 80% | inhibition [6]: > 80% | inhibition [7]: > 80% | inhibition [8]: > 80%
Compound: NCCCNc1nc(Nc2cccc(NC(=O)N3CCCC3)c2)ncc1I
Activity [2]: Active

inhibition [9]: > 80% | inhibition [10]: > 80% | inhibition [11]: > 80% | inhibition [12]: > 80% | inhibition [13]: > 80% | inhibition [14]: > 80% | inhibition [15]: > 80% | inhibition [16]: > 80% | inhibition [17]: > 80% | inhibition [18]: > 80% | inhibition [19]: > 80% | inhibition [20]: > 80% | inhibition [21]: > 80% | inhibition [22]: > 80%
Compound: c1ccc2c(Nc3cc(C4CCC4)[nH]n3)nc(Nc3ccc4[nH]cnc4c3)nc2c1
